Assay results as given in ChEMBL document CHEMBL1131052, “Bis-substituted malonic acid hydroxamate derivatives as inhibitors of human neutrophil collagenase (MMP8)” (J Med Chem, 1998).

What follows are compounds tested against Neutrophil collagenase (Homo sapiens, UniProt P22894) (assay: Inhibition of human neutrophil collagenase (Matrix metalloprotease-8)).
Method in brief: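 Catalytic domain of MMP8 (Phe79–Gly242) at 8 nM; fluorogenic substrate Dnp-Pro-Leu-Gly-Leu-Trp-Ala-D-Arg-NH2 at 1 × 10^-5 M; 10 mM CaCl2, 100 mM NaCl, 50 mM Tris/HCl pH 7.6, 25 °C. Initial hydrolysis rates were taken from the fluorescence rise at 350 nm over 100 s. IC50 values were fitted from these rates, and Ki values were derived from the kinetic data.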

Neutrophil collagenase, sequence (P22894 whole entry, the tested form may be a part): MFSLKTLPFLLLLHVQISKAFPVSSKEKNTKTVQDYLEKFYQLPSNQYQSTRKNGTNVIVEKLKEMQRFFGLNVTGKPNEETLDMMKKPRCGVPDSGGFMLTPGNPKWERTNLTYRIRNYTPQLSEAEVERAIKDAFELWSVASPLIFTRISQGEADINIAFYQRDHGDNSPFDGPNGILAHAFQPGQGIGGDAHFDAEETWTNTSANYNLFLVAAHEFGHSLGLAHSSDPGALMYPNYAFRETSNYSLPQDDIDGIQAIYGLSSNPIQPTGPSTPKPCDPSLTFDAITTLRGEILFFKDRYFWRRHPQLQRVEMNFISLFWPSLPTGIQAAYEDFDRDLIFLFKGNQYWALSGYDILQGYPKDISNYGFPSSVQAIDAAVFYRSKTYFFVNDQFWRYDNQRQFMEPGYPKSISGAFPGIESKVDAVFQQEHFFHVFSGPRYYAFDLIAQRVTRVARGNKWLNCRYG

First: CCOC(=O)C(C)(Cc1ccccc1)C(=O)NO (stereo not given)
Second: CC(Cc1ccccc1)(C(=O)NO)C(=O)Nc1ccccc1 (stereo not given)
The Ki of the first is 4-fold lower: 11000 nM for the first, 44000 nM for the second. The first binds more tightly here.

Going from `CC(Cc1ccccc1)(C(=O)NO)C(=O)NCCc1ccccc1` (stereo not given) to `CC(Cc1ccccc1)(C(=O)NO)C(=O)NCCCc1ccccc1` (stereo not given), the Ki falls from 9600 nM to 240 nM (40-fold).

`CC(=O)NC(Cc1ccccc1)(C(=O)NO)C(=O)NCc1ccccc1` (stereo not given) and `O=C(NO)C(O)(Cc1ccccc1)C(=O)NCc1ccccc1` (stereo not given) are within 1.5-fold of each other in Ki: 2300 nM for the first, 1900 nM for the second.

Going from `CC(Cc1ccccc1)(C(=O)NO)C(=O)NCc1ccc(C(=O)O)cc1` (stereo not given) to `CC(Cc1ccccc1)(C(=O)NO)C(=O)NCc1ccccc1` (stereo not given), the Ki falls from 41000 nM to 1100 nM (37-fold). The second binds more tightly here.

Compared with `O=C(NO)C1(C(=O)NCCCc2ccccc2)Cc2ccccc2C1`, `O=C(NO)C1(C(=O)NCc2ccccc2)Cc2ccccc2C1` is 5-fold higher in Ki: 300 nM for the first, 1500 nM for the second. The first binds more tightly here.

First: CC(Cc1ccccc1)(C(=O)NO)C(=O)N1CCc2ccccc2C1 (stereo not given)
Second: CC(Cc1ccccc1)(C(=O)NO)C(=O)Nc1cccc2ccccc12 (stereo not given)
The Ki of the first is 5.6-fold lower: 8100 nM for the first, 45000 nM for the second. The first binds more tightly here.

Going from `O=C(NO)C1(C(=O)NCCCc2ccccc2)Cc2ccccc2-c2ccccc2C1` to `CC(Cc1ccccc1)(C(=O)NO)C(=O)NCCCCc1ccccc1` (stereo not given), the Ki falls from 1900 nM to 380 nM (5-fold).

`CCOC(=O)C(C)(CC(C)C)C(=O)NO` (stereo not given) gave a Ki of 41000 nM.
